For data set [1], the system named is Trypanosoma cruzi. The data set can be described thus: Trypanocidal activity against Trypanosoma cruzi CA-I/72 infected in BESM cells assessed as parasite re-emergence at 370 nM treated for 29 days measured after 36 days. The format is functional, organism-based. An outline of the steps:
(§1)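 T. cruzi-infected bovine embryo skeletal muscle (BESM) cells treated with varying compound concentrations for 20 or 29 days, compound refreshed every other day, then followed up to 36 days post-treatment. Trypomastigote emergence into medium checked visually daily through treatment and post-treatment phases; no re-emergence taken as trypanocidal, delayed emergence as trypanostatic.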

For data set [2], the system named is Trypanosoma cruzi. Description: Trypanocidal activity against Trypanosoma cruzi CA-I/72 infected in BESM cells assessed as parasite re-emergence at 370 nM measured over 29 days of drug treatment. The format is functional, organism-based. An outline of the steps:
as §1

Data set [3] deals with Trypanosoma cruzi. The data set can be described thus: Antitrypanosomal activity against amastigote stage of Trypanosoma cruzi Tulahuen infected in rat L6 cells assessed as parasite growth inhibition after 96 hrs by beta-galactosidase reporter gene assay. It counts as functional, organism-based. The following applies: L6, 96 h.
Data set [4] relates to Trypanosoma cruzi. The data set can be described thus: Antitrypanosomal activity against Trypanosoma cruzi Tulahuen infected in mouse NIH/3T3 cells assessed as multimode parasite growth inhibition after 4 days by beta-galactosidase reporter gene assay. The format is functional, organism-based. As to conditions: NIH3T3, 96 h. An outline of the steps: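 Recombinant Tulahuen T. cruzi stably expressing a beta-galactosidase reporter, cocultured with mouse NIH/3T3 fibroblast host cells. Compounds added to host cells before infection with parasites; growth inhibition read by reporter; IC50 in nM.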
On the technique in general: Reporter assays use an easily measured gene product as a stand-in for the process of interest.

A short description of data set [5]: Metabolic stability in mouse microsomes assessed as compound remaining at 1 uM after 1 hr. As to conditions: read-out: Stability. The format is ADME, Microsome. An outline of the steps:
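Mouse liver microsomes incubated 1 h with compound at 1 μM; result expressed as percent of compound remaining.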

Data set [6] is described as follows: Solubility of the compound in phosphate buffer saline. The format is physicochemical.
For data set [7], the system named is Plasma. The data set can be described thus: Metabolic stability in human plasma. It counts as ADME, cell-free.
Data set [8] deals with Trypanosoma cruzi. The data set can be described thus: Trypanocidal activity against Trypanosoma cruzi CA-I/72 infected in BESM cells assessed as parasite re-emergence at 6.6 uM treated for 20 days measured after 37 days. It counts as functional, organism-based. An outline of the steps: as §1
Data set [9] has as its system Trypanosoma cruzi. Description: Trypanocidal activity against Trypanosoma cruzi CA-I/72 infected in BESM cells assessed as parasite re-emergence at 6.6 uM measured over 20 days of drug treatment. The format is functional, organism-based. An outline of the steps:
as §1

For data set [10], the system named is Trypanosoma cruzi. Description: Trypanocidal activity against Trypanosoma cruzi CA-I/72 infected in BESM cells assessed as parasite re-emergence at 740 nM treated for 20 days measured after 37 days. The format is functional, organism-based. An outline of the steps: as §1
The nature of data set [11]: Plasma protein binding in human. The format is ADME, cell-free. As to conditions: read-out: PPB (converted).
The test system of data set [12] is Trypanosoma cruzi. Description: Trypanocidal activity against Trypanosoma cruzi CA-I/72 infected in BESM cells assessed as parasite re-emergence at 250 nM measured over 20 days of drug treatment. The format is functional, organism-based. An outline of the steps:
as §1

The subject of data set [13] is Trypanosoma cruzi. Description: Trypanocidal activity against Trypanosoma cruzi CA-I/72 infected in BESM cells assessed as parasite re-emergence at 40 nM measured over 29 days of drug treatment. The format is functional, organism-based. An outline of the steps: as §1
In data set [14] the test system is Trypanosoma cruzi. The data set can be described thus: Trypanocidal activity against Trypanosoma cruzi CA-I/72 infected in BESM cells assessed as parasite re-emergence at 250 nM treated for 20 days measured after 4 days. It counts as functional, organism-based. An outline of the steps:
as §1

For data set [15], the system named is Trypanosoma cruzi. Description: Trypanocidal activity against Trypanosoma cruzi CA-I/72 infected in BESM cells assessed as parasite re-emergence at 40 nM treated for 29 days measured after 36 days. It counts as functional, organism-based. An outline of the steps: as §1
Data set [16] concerns Trypanosoma cruzi. Description: Trypanocidal activity against Trypanosoma cruzi CA-I/72 infected in BESM cells assessed as parasite re-emergence at 740 nM measured over 20 days of drug treatment. It counts as functional, organism-based. An outline of the steps: as §1
Data set [17] in a line: Fraction unbound in human plasma. The format is ADME, cell-free.

pIC50: −log10 of the molar value. Values after ≈ are worked out from the molar mass of the structure shown. Active and inactive are the calls of the source. The calls are words filed in the database; no cut-off is given here.

As to `C[C@H](CO)N1C[C@H](C)[C@H](CN(C)Cc2ccc(Oc3ccccc3)cc2)Oc2c(NC(=O)c3ccncc3)cccc2C1=O`, the result in data set [1] and in [2] was Active. Further, the results for the negative-log IC50 (pIC50) in data set [3] and in data set [4] were 7.12 and 7.80, respectively. Also, the remaining at 1 h, 1 µM in [5] was below 1%. Also, the solubility (in general, the concentration that dissolves in the medium under given conditions) in [6] is 98 µM (≈ 58.3 µg/mL). In addition, the Stability entry in data set [7] was “Unstable”.
As to `O=C(Cn1ccnc1[N+](=O)[O-])NCc1ccccc1`, the result in data set [8] and in [9] was Active.
With `C[C@H]1CN([C@@H](C)CO)C(=O)c2cccc(NC(=O)c3ccncc3)c2O[C@@H]1CN(C)Cc1ccc(Oc2ccccc2)cc1`, the pIC50 (usually the negative decadic logarithm of the IC50, by convention in mol/L) in [3] is 7.80; in data set [4], 9.00. In addition, the outcome in [10], in data set [13], in data set [15] and in data set [16] was Active. The fraction unbound in data set [11] was 0.01. Moreover, the outcome in [12] and in data set [14] was inactive. Further, the remaining at 1 h, 1 µM in data set [5] amounted to 77%. The compound also came in with a solubility in data set [6] of 1 µM (≈ 0.595 µg/mL).
Regarding `C[C@H]1CN([C@@H](C)CO)C(=O)c2cccc(NC(=O)c3ccncc3)c2O[C@H]1CN(C)Cc1ccc(Oc2ccccc2)cc1`, the fraction unbound in data set [17] and in data set [11] was 0.05 throughout. Further, the pIC50 in data set [3] is 7.23; in data set [4] it was 7.64. In addition, the result in data set [13] and in data set [15] was Active. Further, in data set [5], the remaining at 1 h, 1 µM is below 1%. The same compound came in with a solubility in data set [6] of 93 µM (≈ 55.3 µg/mL).

Source of the values: ChEMBL document CHEMBL3108709, “Diversity-oriented synthesis yields a new drug lead for treatment of chagas disease” (ACS Med Chem Lett, 2014).
